From ChEMBL document CHEMBL1128250, “Structure-activity studies of 2,3,4,4a,5,9b-hexahydroindeno[1,2-c]pyridines as antispermatogenic agents for male contraception” (1995)

Key:
[1] = tested on: Mus musculus; assay: tested for its effect on testes weight 3 days after single oral dose (90 mg/kg); type: functional, Testis
How it was run: (§1)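 Male CD-1 (ICR)BR outbred Swiss albino mice, 5/dose, given one oral gavage dose (10 mL/kg) on day 0 in 0.15 M acetate buffer pH 5, ethanol/Tween-20/water (3:7:90), or 1% Tween-20 in water; vehicle and positive-control groups in each assay. Killed by CO2 72 h later; testes weighed. Expressed as % reduction versus vehicle control; Dunnett's one-tailed t-test.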

[2] = tested on: Mus musculus; assay: tested for its effect on testes weight 3 days after single oral dose (30 mg/kg); type: functional, Testis; how it was run: as §1
[3] = tested on: Mus musculus; assay: tested for its effect on spermatogenic index 3 days after single oral dose (90 mg/kg); type: functional
How it was run: (§2)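 Male CD-1 (ICR)BR outbred Swiss albino mice, 5/dose, single oral gavage dose (10 mL/kg) on day 0 in acetate buffer pH 5 or Tween-20-based vehicle; killed 72 h later. Testis cross-sections scored histologically on a 0–6 spermatogenic index (Sertoli only to >100 late spermatids/tubule). Reported as % reduction versus vehicle control; Dunnett's one-tailed t-test.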

[4] = tested on: Mus musculus; assay: tested for its effect on spermatogenic index 3 days after single oral dose (30 mg/kg); type: functional; how it was run: as §2
[5] = tested on: Mus musculus; assay: Tested for its effect on spermatogenic index 3 days after single oral dose (10 mg/kg),; type: functional
How it was run: (§3)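 CD-1 outbred Swiss albino male mice, 5 per dose, single gavage on day 0 at 10 mL/kg. Vehicle was 0.15 M acetate buffer pH 5, ethanol/Tween-20/water (3:7:90), or 1% Tween-20 in water. CO2 euthanasia 72 h later. Testes weighed and histologically scored (spermatogenic index 0–6). Values are % reduction versus the assay's vehicle control. Positive control was 30 mg/kg of the parent compound. Significance by Dunnett's one-tailed t-test, p < 0.05.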

[6] = tested on: Mus musculus; assay: Tested for its effect on testes weight 3 days after single oral dose (10 mg/kg); type: functional, Testis; how it was run: as §3
[7] = tested on: Mus musculus; assay: Tested for its effect on spermatogenic index 3 days after single oral dose (30 mg/kg) in mice; type: functional; how it was run: as §3
[8] = tested on: Mus musculus; assay: Tested for its effect on mouse testes weight 3 days after single oral dose (30 mg/kg); type: functional, Testis; how it was run: as §3
[9] = tested on: Mus musculus; assay: Tested for its effect on spermatogenic index 3 days after single oral dose (3 mg/kg) in mice; type: functional; how it was run: as §3
[10] = tested on: Mus musculus; assay: Tested for its effect on mouse testes weight 3 days after single oral dose (90 mg/kg); type: functional, Testis; how it was run: as §3
[11] = tested on: Mus musculus; assay: Tested for its effect on mouse testes weight 3 days after single oral dose (3 mg/kg); type: functional, Testis; how it was run: as §3
[12] = tested on: Mus musculus; assay: Tested for its effect on mouse testes weight 3 days after single oral dose (10 mg/kg); type: functional, Testis; how it was run: as §3
[13] = tested on: Mus musculus; assay: Tested for its effect on spermatogenic index 3 days after single oral dose (90 mg/kg) in mice; type: functional; how it was run: as §3
[14] = tested on: Mus musculus; assay: Tested for its effect on spermatogenic index 3 days after single oral dose (10 mg/kg) in mice; type: functional; how it was run: as §3

For CCN1CC[C@H]2[C@H](c3ccc(C)cc3C)c3cc(C)ccc3[C@H]2C1.Cl, the Reduction [1] was 11%, the Reduction [2] was 6% and the Reduction [3] was 30%. It also gave a Reduction [4] of 3%, a Reduction [5] of 0% and a Reduction [6] of 1%.
In the case of Cc1ccc([C@H]2c3cc(C)ccc3[C@H]3CN(C)CC[C@@H]23)cc1.Cl, the Reduction [7] is reported as 7% and the Reduction [8] is reported as 12%.
With CCN1CC[C@H]2[C@H](c3ccc(OC)cc3)c3cc(C)ccc3[C@H]2C1.Cl the Reduction [9] was 2%, the Reduction [10] was 5% and the Reduction [11] was -7%. For the same compound, the Reduction [12] was -17%, the Reduction [13] was -5% and the Reduction [14] was -6%.
